The nature of data set [1]: Stability in phosphate buffer pH 7.2. It is filed as physicochemical. The procedure, abridged: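 Peptides were incubated at 37 °C in phosphate buffer at pH 7.2 without serum. Remaining peptide was sampled at 1, 3, 5, 20, 24 and 48 h and measured by RP-HPLC-MS.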
The nature of the next data set: Serum stability. It counts as in vitro ADME, human. The method in brief:
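Test compound in water (1 mg/mL stock) diluted to 0.1 mg/mL in phosphate buffer pH 7.2, then added to serum from one 40th-week pregnant donor (oxytocinase-rich) and incubated at 37 °C with a reference peptide as internal standard. Aliquots at 1, 3, 5, 20, 24, 48 h were quenched in H2O/CH3CN (1:1) with 0.1% TFA, held 5 min at 0 °C and centrifuged.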

The next data set has as its system isolated uterus. The conditions noted are these: rat isolated uterus; cited from earlier work.
The next data set relates to rat mammary gland. Particulars: cited from earlier work.

The source of these data is paper PMC10519257 (Journal of Enzyme Inhibition and Medicinal Chemistry, 2023).

Ends that are not written are not given here.

By half-life is commonly meant the time in which the quantity being followed falls by half. Regarding `CC[C@H](C)[C@@H]1NC(=O)[C@H](Cc2ccc(O)cc2)NC(=O)[C@@H](N)CSSC[C@@H](C(=O)N2CCC[C@H]2C(=O)N[C@@H](CC(C)C)C(=O)NCC(N)=O)NC(=O)[C@H](CC(N)=O)NC(=O)[C@H](CCC(N)=O)NC1=O` [OT, Oxytocin], the half-life in data set [1] is 24 h; in the data set “Serum stability” (human, serum), 16 h. Besides, the “time after which not detectable by analytical RP-HPLC” value in “Serum stability” (woman serum at 40th week of pregnancy, 37 °C) was 48 h.

On to “(1,6-di-alanine)-oxytocin (AYIQNAPLG; ends and bridges not checked; UniProt P01178 20-28, looked up, variant C1A C6A) [[Ala(1,6)]OT]”, for which the contractile activity result with isolated uterus and with rat mammary gland was “devoid of any contractile activity” in each case.

Take “(1,6-di-serine)-oxytocin (SYIQNSPLG; ends and bridges not checked; UniProt P01178 20-28, looked up, variant C1S C6S) [[Ser(1,6)]OT]”: the contractile activity result in the data set with isolated uterus and with rat mammary gland was “devoid of any contractile activity” in each case.
